Data on one compound can be found in article PMC6619501 (Nature microbiology, 2018).

One test relates to IκBα phosphorylation. Briefly: Immunoblot analysis of p-IκBα in A.f-infected BMDMs. It counts as cell-based, mouse. To be noted: unprimed WT BMDMs incubated with NF-κB inhibitor during fungal infection. The essentials: (§1)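 Bone-marrow-derived macrophages from C57BL/6-background mice, 3×10^6 cells in DMEM with 10% FBS and 1% penicillin–streptomycin, left unprimed and given the NF-κB inhibitor class test compound. They were then infected with A. fumigatus A1160 conidia (malt-agar slants, 1 week) at MOI 20. Cells were lysed in 1× RIPA, and 15 μg protein was separated by SDS-PAGE, transferred to PVDF and probed for p-IκBα, total IκBα and IRF1 with HRP detection. Representative of ≥3 independent experiments.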
For orientation: In western blotting, separated proteins are transferred to a membrane and probed.

A further test relates to IRF1. Briefly: Immunoblot analysis of IRF1 in A.f-infected BMDMs. The test is classed as cell-based, mouse. The note with it: unprimed WT BMDMs incubated with NF-κB inhibitor during fungal infection. The essentials: as §1

As to `Cc1ccc(S(=O)(=O)/C=C/C#N)cc1` [Bay 11-7082], the “phosphorylation of IκBα” value with IκBα phosphorylation is “reduced”. In the test on IRF1, the IRF1 induction result is “reduced”.
